Data on 18 compounds can be found in PubChem BioAssay.

A word on the viability: it is a read-out of living cells in per cent, often relative to untreated cells. As usually defined, the inhibition is the drop in the measured response relative to a control, in per cent.

SMILES strings stand for the structures. Values without a mark were called inactive. Inconclusive results are not listed. Activity calls are given as the source filed them.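 The calls were made as follows, unless noted: active = viability increase at or above a cutoff of the median across tested compounds plus 3 SD (cut at about 8.5% in these data, passing the limit was not always enough); inconclusive = some gains above the cutoff, reason not given; inactive = the rest.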

The nature of experiment [1]: OD615 S. cerevisiae growth inhibition, permissive medium, pilot counter-assay, permissive growth control for S. cerevisiae lifespan shortening project (AID 705;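 active = growth inhibition above 25% in both replicates, a cutoff set 3 SD above the mean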). Conditions: OD615, 24 h, at 10 µM, active compounds read high. Put shortly: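 System: Engineered DeaD yeast | Buffer or medium: SC raffinose/galactose permissive medium | Doses: 10 µM single dose, 0.25% DMSO | Times: 24 h exposure, 30 °C | Measured by: OD615 turbidity read | Read-out: Yeast growth inhibition indicated by reduced 24 h OD615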

The nature of experiment [2]: Restrictive medium S. cerevisiae growth inhibition, OD615, pilot screen of yeast lifespan reduction project, restrictive growth control (AID 706;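 active = growth inhibition above a set limit, 3 SD over mean compound inhibition, in both replicates, cut at about 43% in these data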;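 also: modified DeaD lifespan yeast strain shifted to restrictive glucose medium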). Conditions: OD615, 48 h, at 10 µM, active compounds read high. The gist of the method:
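Assay system: engineered S. cerevisiae DeaD strain; Buffer or medium: CSMM-D glucose medium; Dosing: 10 µM compound, 0.25% DMSO; Times: cell pre-growth 4 h, compound exposure 48 h, 30 °C; Detection: absorbance (optical density) measured at 615 nm.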

Experiment [3] can be described thus: viability gain of MRP-1-high H69AR cells under doxorubicin, pilot screen, MRP-1 activator project, CellTiter-Glo, duplicate (AID 807).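 Also: compound pretreatment 18-22 h then 72 h combined with doxorubicin; 0% = doxorubicin alone and 100% = vehicle without doxorubicin.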 The conditions noted are these: H69AR viability with doxorubicin, CellTiter-Glo luminescence; at 10 µM; active compounds read high. A general note: In ATP-based viability assays light output follows the ATP content of the culture.
Experiment [4] in a line: growth suppression of beta-catenin knockout HCT116, pilot screen, human colon tumor cells (AID 823;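 active = cell viability at or below a set limit in both duplicate runs, the limit being the all-compound median minus 4 SD, cut at about 23% in these data, passing the limit was not always enough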;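 also: 0% = wells killed by 20 µM Hyamine and 100% = untreated DMSO cell wells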). Conditions: CellTiter-Glo, 60 h, at 10 µM, active compounds read low.
Experiment [5] in a line: growth suppression of PTEN-deleted HCT116, pilot screen, cell-based, HCT116 clonal line, CellTiter-Glo (AID 824;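 active = viability at or below 27.92% in each of two runs, the all-compound median minus 4 SD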;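 also: 0% = 20 µM Hyamine control and 100% = vehicle cell control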). Conditions: 60 h, at 10 µM, active compounds read low.
Experiment [6] can be described thus: inhibitors of the yeast RAM network, pilot screen, dse1pr::URA3 reporter, 5-FOA selection (AID 869;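 active = inhibition over a set limit, the all-compound mean plus 3 SD, in both replicate runs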;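 also: 0% = DMSO wells with no growth and 100% = 10 µM 1-NA-PP1 with full growth; RAM network block rescues cells from 5-FOA so hits raise OD615 growth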). Conditions: S. cerevisiae dse1pr::URA3 5-FOA growth, OD615, 2 d; at 10 µM; active compounds read high; strain carries analog-sensitive mutant Cbk1 kinase.
Experiment [7] in a line: RAM signaling pathway blockade in yeast – S. cerevisiae, Pdr1DBD-CYC8 efflux-inhibited sensitized strain, primary screen (AID 1298;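 active = RAM network inhibition above 8.4% in each of two replicates, 3 SD over the compound average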;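 also: 0% = DMSO untreated cells without growth and 100% = 10 µM 1-NA-PP1 full growth; higher means more yeast growth rescued from 5-FOA killing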). The conditions noted are these: S. cerevisiae cbk1-as DSE1-URA3 strain, 5-FOA growth OD615, 2 d; at 50 µM; active compounds read high.

Consider `CCN(CC)CCNC(=O)c1cc2c(-c3ccc(Cl)cc3)nn(C)c2s1`, for which the values for the growth inhibition in experiment [1] and in experiment [2] were -4.4% and 2.85%, respectively. Also, the viability increase in experiment [3] was -8.35%. Further, the viability in experiment [4] is 2.18% (active); in experiment [5] it was 1.95% (active). For the same compound, in experiment [6], the inhibition was 0.905%. The RAM network inhibition in experiment [7] is 4.19%.

As for `Cn1c(=O)c2cc(S(=O)(=O)NC(Cc3ccccc3)C(=O)NCc3ccco3)ccc2n(C)c1=O` (stereo unspecified), the growth inhibition in experiment [1] was -16.4%; in experiment [2] it was -11.4%. Also, the viability increase in experiment [3] is -4.79%. The viability in experiment [4] was 101%; in experiment [5], 92%. In experiment [6], the inhibition was 2.81%. For the same compound, the RAM network inhibition in experiment [7] is 4.39%.

On to `O=C(NCc1cccnc1)NC1(C(F)(F)F)Oc2ccc(Cl)cc2O1` (stereo unspecified), for which the growth inhibition in experiment [1] was -2.96%; in experiment [2], -8.97%. The viability increase in experiment [3] was -6.19%. In addition, the viability in experiment [4] is 52.6%; in experiment [5] it was 58.7%. Further, the inhibition in experiment [6] was 0.4%. The RAM network inhibition in experiment [7] was 0.63%.

`Fc1cccc(-c2cc3nc4c(c(N5CCC6(CC5)OCCO6)n3n2)CCCC4)c1`: the growth inhibition in experiment [1] is 3.03%; in experiment [2] it was -2.67%. In addition, the viability increase in experiment [3] was -3.94%. Also, the values for the viability in experiment [4] and in experiment [5] were 70.6% and 61.5%, respectively. The inhibition in experiment [6] was 1.19%. Moreover, the RAM network inhibition in experiment [7] is -0.47%.

With `CCC(C)Sc1nc2c(c(=O)n1C)SC(C)C2` (stereo unspecified), the growth inhibition in experiment [1] was -11.3%; in experiment [2] it was 7.98%. Also, the viability increase in experiment [3] was -0.66%. Also, the results for the viability in experiment [4] and in experiment [5] were 91.6% and 91.8%, respectively. Also, the inhibition in experiment [6] was 2.51%. The RAM network inhibition in experiment [7] was 4.01%.

Consider `COc1cc(S(=O)(=O)N2CCN(c3ccccc3)CC2)ccc1Cl`, for which the values for the growth inhibition in experiment [1] and in experiment [2] were -16.9% and -14%, respectively. For the same compound, in experiment [3], the viability increase is -3.07%. Also, the viability in experiment [4] was 95.1%; in experiment [5], 95.3%. Also, the inhibition in experiment [6] is 0.17%. In addition, the RAM network inhibition in experiment [7] was 6.95%.

In the case of `CN(C)S(=O)(=O)c1ccc(C(=O)OCCCN=C2NS(=O)(=O)c3ccccc32)cc1`, the growth inhibition in experiment [1] was -13%; in experiment [2], -15.2%. For the same compound, the viability increase in experiment [3] is 0.05%. Moreover, the viability was 109% in experiment [4] and 102% in experiment [5]. Moreover, in experiment [6], the inhibition is 0.955%. Further, in experiment [7], the RAM network inhibition is 2.94%.

Turning to `[O-]/[N+](=C\c1ccc(OC(F)F)cc1)c1ccccc1`, the growth inhibition in experiment [1] is -1.07%; in experiment [2] it was 2.88%. Moreover, the viability increase in experiment [3] was -5.13%. Also, the figures for the viability in experiment [4] and in experiment [5] were 88.1% and 93.7%, respectively. In addition, in experiment [6], the inhibition was 1.19%. In experiment [7], the RAM network inhibition is 1.08%.

As to `COc1ccc(NC(=O)c2cnn3c(C(F)(F)F)cc(-c4ccco4)nc23)cc1OC`, the values for the growth inhibition in experiment [1] and in experiment [2] were -11.5% and -12.4%, respectively. The viability increase in experiment [3] is -0.73%. For the same compound, the viability in experiment [4] was 96.5%; in experiment [5] it was 93%. Further, the inhibition in experiment [6] is 1.89%. Also, the RAM network inhibition in experiment [7] was 2.09%.

Turning to `O=C1Nc2ccccc2C(O)(C(=O)NC2CC2)N1c1ccc(Cl)c(Cl)c1` (stereo unspecified), the growth inhibition in experiment [1] was -1.51%; in experiment [2] it was -1.06%. Also, the viability increase in experiment [3] was -4.14%. Moreover, the viability was 92.5% in experiment [4] and 95% in experiment [5]. In addition, the inhibition in experiment [6] was 1.22%. For the same compound, in experiment [7], the RAM network inhibition was 3.99%.

For `CCSC1=C(C#N)C(c2ccc(F)cc2)CC(=O)N1` (stereo unspecified), the growth inhibition in experiment [1] is 5.18%; in experiment [2] it was -4.98%. Further, the viability increase in experiment [3] is 1%. For the same compound, the values for the viability in experiment [4] and in experiment [5] were 93.4% and 101%, respectively. Further, in experiment [6], the inhibition was 0.48%. The RAM network inhibition in experiment [7] is 2.29%.

For `CCCCN1C(=O)c2ccc(C(=O)Nc3c(N)n(CCCC)c(=O)n(C)c3=O)cc2C1=O`, the growth inhibition in experiment [1] is -9.82%; in experiment [2], -6.89%. Moreover, the viability increase in experiment [3] was -0.93%. For the same compound, the results for the viability in experiment [4] and in experiment [5] were 103% and 88.2%, respectively. In addition, the inhibition in experiment [6] was 0.865%. Besides, the RAM network inhibition in experiment [7] was 7.06%.

For the compound `COc1ccc(S(=O)(=O)Nc2ccc3c(c2)OCO3)cc1C(=O)O`, the figures for the growth inhibition in experiment [1] and in experiment [2] were -4.6% and -5.47%, respectively. Further, in experiment [3], the viability increase was -1.95%. Also, the viability in experiment [4] was 93.5%; in experiment [5] it was 94.5%. Moreover, the inhibition in experiment [6] is 0.425%. Also, in experiment [7], the RAM network inhibition was 3.99%.

Turning to `COc1ccc(N(CC(=O)NC2CCCCCCC2)S(=O)(=O)c2c(C)nn(C)c2C)cc1`, the growth inhibition in experiment [1] is -20.7%; in experiment [2] it was -13.6%. For the same compound, the viability increase in experiment [3] was -2.87%. In addition, the viability in experiment [4] is 89.2%; in experiment [5], 87.5%. In addition, in experiment [6], the inhibition is 1.31%. The RAM network inhibition in experiment [7] is 0.05%.

Take `CCCC(=O)NCCc1nc2ccccc2n1CCC`: the growth inhibition in experiment [1] was -7.3%; in experiment [2], 2.73%. In addition, the viability increase in experiment [3] was 0.5%. Further, the viability in experiment [4] is 102%; in experiment [5], 101%. Also, the inhibition in experiment [6] was 2.72%. Further, in experiment [7], the RAM network inhibition is -1.16%.

Turning to `O=C(CSc1cn(Cc2ccccc2)c2ccccc12)Nc1nccs1`, the values for the growth inhibition in experiment [1] and in experiment [2] were -7.55% and 3.57%, respectively. For the same compound, in experiment [3], the viability increase was 1.89%. In addition, the viability in experiment [4] was 88.8%; in experiment [5], 85.4%. Moreover, the inhibition in experiment [6] is 1.73%. Also, in experiment [7], the RAM network inhibition is 0.83%.

For the compound `O=C(CN1C(=O)c2ccccc2S1(=O)=O)NC1CCCCCC1`, the growth inhibition is 2.58% in experiment [1] and -5% in experiment [2]. For the same compound, the viability increase in experiment [3] is -1.02%. The viability in experiment [4] was 102%; in experiment [5], 101%. The inhibition in experiment [6] is 0.355%. For the same compound, in experiment [7], the RAM network inhibition was 4.59%.

Regarding `CCOc1cc(CN2CCN(c3cccc(C(F)(F)F)c3)CC2)ccc1O`, the growth inhibition in experiment [1] was -9.48%; in experiment [2] it was -4.3%. Moreover, the viability increase in experiment [3] is -5.3%. Also, the figures for the viability in experiment [4] and in experiment [5] were 82.7% and 82.9%, respectively. The inhibition in experiment [6] is 1.4%. In addition, the RAM network inhibition in experiment [7] was 0.97%.
